Calls of active or inactive are those of the source. No cut-off for these calls is given here.
How the values were obtained:
Mus musculus [1] = test: Toxicity in NMRI mice (Mus musculus) infected with Plasmodium berghei ANKA at 3 times 100 mg/kg, perorally measured up to 30 days postinfection; format: organism-based; design: dose 100 mg/kg, route oral; details: in vivo, po, 720 h
Mus musculus [2] = test: Toxicity in NMRI mice (Mus musculus) infected with Plasmodium berghei ANKA at 10 mg/kg, perorally administered as single dose measured up to 30 days postinfection; format: organism-based; design: dose 10 mg/kg, route oral; details: in vivo, po, 720 h
[3] = Half life in CD-1 mouse at 5 mg/kg, iv; format: ADME, organism-based; design: dose 5 mg/kg, route intravenous; details: in vivo
Method in brief: (§1)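 Mice dosed with 25 mg/kg p.o. as a 2.5 mg/ml suspension in 0.5% CMC, or with 5 mg/kg i.v. at 1 mg/ml in 10% NMP, 30% PEG 400 and 60% of 10% vitamin E-TPGS. Blood sampled at several time points. Plasma extracted with acidified acetonitrile (8:1) and quantified by LC-MS, LLOQ 12 ng/ml.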

Plasmodium berghei [4] = test: Antimalarial activity against Plasmodium berghei ANKA infected in NMRI mice (Mus musculus) assessed as mean survival time at 3 times 30 mg/kg, perorally; format: functional; details: route oral
Method in brief: (§2)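 Infection: 5 female NMRI mice (20–22 g) per group, inoculated intravenously with 0.2 ml of donor blood at 1 × 10^8 parasitized erythrocytes/ml. Oral administration in 0.5% carboxymethyl cellulose. Survival time recorded up to 30 days after infection and averaged per group.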

[5] = Oral bioavailability in CD-1 mouse at 25 mg/kg; format: ADME, organism-based; details: in vivo; method in brief: as §1
Mus musculus [6] = test: Toxicity in NMRI mice (Mus musculus) infected with Plasmodium berghei ANKA at 100 mg/kg, perorally administered as single dose measured up to 30 days postinfection; format: organism-based; design: dose 100 mg/kg, route oral; details: in vivo, po, 720 h
Rattus norvegicus [7] = test: Toxicity in Wistar rat assessed as occurrence of massive bone marrow atrophy at => 50 mg/kg, po after 2 weeks; format: organism-based; design: dose 50 mg/kg, route oral; details: in vivo, 336 h
Method in brief: (§3)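 Male Wistar rats, about 10 weeks old (254–292 g), 5 per group, gavaged daily with 50, 150 or 500 mg/kg/day. Vehicle was 10% of 1% aqueous Solutol HS15 plus 90% of 0.5% aqueous methylcellulose; exploratory 2-week design. Clinical observations, body weight, food intake, hematology, clinical chemistry and gross pathology recorded. Histopathology covered gross lesions and selected organs in the control and low-dose groups.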

Mus musculus [8] = test: Toxicity in NMRI mice (Mus musculus) infected with Plasmodium berghei ANKA at 3 times 60 mg/kg, perorally measured up to 30 days postinfection; format: organism-based; design: dose 60 mg/kg, route oral; details: in vivo, po, 720 h
Plasmodium berghei [9] = test: Antimalarial activity against Plasmodium berghei ANKA infected in NMRI mice (Mus musculus) assessed as cure rate at 10 mg/kg, perorally administered as single dose […]; format: functional; details: route oral
Method in brief: (§4)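 Female NMRI mice (20–22 g), 5 per group, infected intravenously with 0.2 ml of 1 × 10^8 parasitized erythrocytes/ml from a fresh donor mouse. Compound suspended in 0.5% carboxymethyl cellulose and given orally. Survival followed to day 30 post-infection; an animal was scored cured if it survived to day 30 without parasites.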

[10] = Cmax in Wistar rat at 25 mg/kg, po; format: ADME, organism-based; design: dose 25 mg/kg, route oral; details: in vivo
Method in brief: (§5)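 Rats dosed with 25 mg/kg p.o. as a 2.5 mg/ml suspension in 0.5% CMC, or with 5 mg/kg i.v. at 1 mg/ml in 10% NMP, 30% PEG 400 and 60% of 10% vitamin E-TPGS. Plasma sampled over time, extracted with acidified acetonitrile (8:1) and quantified by LC-MS, LLOQ 12 ng/ml.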

[11] = AUC in Wistar rat at 25 mg/kg, po; format: ADME, organism-based; design: dose 25 mg/kg, route oral; details: plasma; method in brief: as §5
Plasmodium berghei [12] = test: Antimalarial activity against Plasmodium berghei ANKA infected in NMRI mice (Mus musculus) assessed as cure rate at 15 mg/kg, perorally administered as single dose measured on day 3 postinfection; format: functional; details: route oral; method in brief: as §4
Rattus norvegicus [13] = test: Toxicity in Wistar rat assessed as occurrence of bone marrow degeneration at => 50 mg/kg, po after 2 weeks; format: organism-based; design: dose 50 mg/kg, route oral; details: in vivo, 336 h; method in brief: as §3
[14] = Binding affinity to recombinant Plasmodium falciparum V1/S DHFR S108N, N51I, C59R, I164L mutant by competitive binding assay; design: species or system V1S
[15] = Oral bioavailability in Wistar rat at 25 mg/kg; format: ADME, organism-based; details: in vivo; method in brief: as §5
Plasmodium berghei [16] = test: Antimalarial activity against Plasmodium berghei ANKA infected in perorally dosed NMRI mice (Mus musculus) assessed as reduction in parasitemia administered as single dose measured on day 3 postinfection; format: functional; details: po, 72 h
Plasmodium berghei [17] = test: Antimalarial activity against Plasmodium berghei ANKA infected in NMRI mice (Mus musculus) assessed as survival rate at 15 mg/kg, perorally administered as single dose; format: functional; details: route oral; method in brief: as §2
Plasmodium berghei [18] = test: Antimalarial activity against Plasmodium berghei ANKA infected in NMRI mice (Mus musculus) assessed as reduction in parasitemia at 60 mg/kg, perorally administered as single dose measured on day 3 postinfection; format: functional; design: scale not given: the % may be the effect or the level left; details: route oral
Method in brief: (§6)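 P. berghei ANKA given intravenously to groups of 5 female NMRI mice (20–22 g): 0.2 ml of 1 × 10^8 parasitized erythrocytes/ml from a donor mouse. Oral dosing in 0.5% carboxymethyl cellulose. Parasitemia counted by microscopy. Activity is the control-minus-treated parasitemia difference, expressed as percent of untreated controls.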

Rattus norvegicus [19] = test: Toxicity in Wistar rat assessed as occurrence of inflammatory changes in gastric tract at => 50 mg/kg, po after 2 weeks; format: organism-based, Stomach; design: dose 50 mg/kg, route oral; details: in vivo, 336 h; method in brief: as §3
Plasmodium berghei [20] = test: Antimalarial activity against Plasmodium berghei ANKA infected in NMRI mice (Mus musculus) assessed as mean survival time at 3 times 60 mg/kg, perorally; format: functional, organism-based; design: dose 60 mg/kg
Plasmodium berghei [21] = test: Antimalarial activity against Plasmodium berghei ANKA infected in NMRI mice (Mus musculus) assessed as cure rate at 3 times 60 mg/kg, perorally measured on day 3 postinfection; format: functional; details: route oral; method in brief: as §4
[22] = Cmax in CD-1 mouse at 25 mg/kg, po; format: ADME, organism-based; design: dose 25 mg/kg, route oral; details: in vivo; method in brief: as §1
Plasmodium berghei [23] = test: Antimalarial activity against Plasmodium berghei ANKA infected in NMRI mice (Mus musculus) assessed as reduction in parasitemia at 3 times 60 mg/kg, perorally measured on day 3 postinfection; format: functional; design: scale not given: the % may be the effect or the level left; details: route oral; method in brief: as §6
Plasmodium berghei [24] = test: Antimalarial activity against Plasmodium berghei ANKA infected in NMRI mice (Mus musculus) assessed as reduction in parasitemia at 15 mg/kg, perorally administered as single dose measured on day 3 postinfection; format: functional; design: scale not given: the % may be the effect or the level left; details: route oral; method in brief: as §6
[25] = AUC (0 to 24 hrs) in Wistar rat at 50 mg/kg, po; format: ADME, organism-based; design: time < 24 hr, dose 50 mg/kg, route oral; details: plasma
Plasmodium falciparum = test: Antimalarial activity against pyrimethamine-resistant Plasmodium falciparum V1/S harboring S108N, N51I, C59R, I164L mutation in DHFR assessed as decrease in parasitaemia; format: functional, organism-based; details: V1S
Plasmodium berghei [26] = test: Antimalarial activity against Plasmodium berghei ANKA infected in NMRI mice (Mus musculus) assessed as reduction in parasitemia at 3 times 100 mg/kg, perorally measured on day 3 postinfection; format: functional; design: scale not given: the % may be the effect or the level left; details: route oral; method in brief: as §6
[27] = AUC (0 to 24 hrs) in NMRI mouse at 26.5 mg/kg, po; details: plasma
Mus musculus [28] = test: Toxicity in NMRI mice (Mus musculus) infected with Plasmodium berghei ANKA at 60 mg/kg, perorally administered as single dose measured up to 30 days postinfection; format: organism-based; design: dose 60 mg/kg, route oral; details: in vivo, po, 720 h

Q: Which Activity (Mus musculus [1]) does the source give for `COc1ccc(OC)c(CNc2ccc3nc(N)nc(N)c3c2Cl)c1` here?
A: 80%

Q: And the Activity (Mus musculus [2])?
A: 0%

Q: And the half-life [3]?
A: 48 min

Q: And the Survival (Plasmodium berghei [4])?
A: 28.4 days

Q: What about the bioavailability [5] of the same molecule?
A: 100%

Q: And the Activity (Mus musculus [6])?
A: 0%

Q: What about the Activity (Rattus norvegicus [7]) of the same molecule?
A: Toxic

Q: What about the Activity (Mus musculus [8]) of the same molecule?
A: 40%

Q: What about the Activity (Plasmodium berghei [9]) of the same molecule?
A: 0%

Q: What about the Cmax [10] of the same molecule?
A: 2.8 µM

Q: And the AUC [11]?
A: 67.3 µM·h

Q: And the Activity (Plasmodium berghei [12])?
A: 0%

Q: What about the Activity (Rattus norvegicus [13]) of the same molecule?
A: Toxic

Q: And the Ki [14]?
A: 0.58 nM

Q: What about the bioavailability [15] of the same molecule?
A: 63%

Q: And the ED50 (Plasmodium berghei [16])?
A: 7.2 mg/kg

Q: What about the ED90 (Plasmodium berghei [16]) of the same molecule?
A: 12.4 mg/kg

Q: And the Survival (Plasmodium berghei [17])?
A: 6 days

Q: And the Activity (Plasmodium berghei [18])?
A: >99.99%

Q: What about the Activity (Rattus norvegicus [19]) of the same molecule?
A: Toxic

Q: And the Activity (Plasmodium berghei [20])?
A: inactive

Q: What about the Activity (Plasmodium berghei [21]) of the same molecule?
A: 60%

Q: And the Cmax [22]?
A: 5.1 µM

Q: And the Activity (Plasmodium berghei [23])?
A: >99.99%

Q: What about the Activity (Plasmodium berghei [24]) of the same molecule?
A: 73%

Q: And the AUC(0-t) at 24 h [25]?
A: 27.6 µg·h/mL

Q: What about the IC50 (Plasmodium falciparum) of the same molecule?
A: 7.61 nM

Q: What about the Activity (Plasmodium berghei [26]) of the same molecule?
A: >99.99%

Q: And the AUC(0-t) at 24 h [27]?
A: 17 µg·h/mL

Q: And the Activity (Mus musculus [28])?
A: 0%

Source: ChEMBL document CHEMBL1255487, “Preclinical evaluation of the antifolate QN254, 5-chloro- N'6'-(2,5-dimethoxy-benzyl)-quinazoline-2,4,6-triamine, as an antimalarial drug candidate” (Antimicrob Agents Chemother, 2010)
